Measured values reported in ChEMBL document CHEMBL3272226, “Synthesis and dopaminergic activity of (+/-)-, (+)-, and (-)-2-dipropylamino-5-hydroxy-1,2,3,4-tetrahydronaphthalene” (1976).
Active and inactive are the calls of the source. No cut-off for these calls is given here.

Columns and labels:
Canis familiaris [1] = experiment: Dopaminergic activity in (+)-6-(dipropylamino)-5,6,7,8-tetrahydronaphthalen-1-ol-pretreated dog assessed as induction of emesis administered intramuscularly measured up to 20 hrs; assay type: functional, organism-based; conditions: Canis lupus familiaris
Outline: (§1)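 Dogs, three to five per dose, given im injection of test solutions (HCl or HI salts dissolved in saline, doses as free base); minimum emetic dose determined.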

Rattus norvegicus [2] = experiment: Dopaminergic activity in (+)-6-(dipropylamino)-5,6,7,8-tetrahydronaphthalen-1-ol-pretreated sc dosed Sprague-Dawley rat assessed as induction of stereotyped behavior administered for 30 to 50 mins; assay type: functional, organism-based
Outline: (§2)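 Sprague-Dawley male rats, three per dose, dosed sc with HCl or HI salts in saline (doses as free base); minimum dose inducing stereotyped behavior lasting 30-50 min determined.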

Canis familiaris [3] = experiment: Dopaminergic activity in dog assessed as induction of emesis administered intramuscularly measured up to 20 hrs; assay type: functional, Canis lupus familiaris; conditions: for minimal effective dose: Canis lupus familiaris, im, 20 h, read-out: MED; outline: as §1
Rattus norvegicus [4] = experiment: Dopaminergic activity in sc dosed Sprague-Dawley rat assessed as induction of stereotyped behavior administered for 30 to 50 mins; assay type: functional; conditions: for minimal effective dose: Rattus norvegicus, Sprague-Dawley, sc, read-out: MED; outline: as §2

## CN1CCc2cccc3c2[C@H]1Cc1ccc(O)c(O)c1-3
Canis familiaris [1]
  Activity: Active
Rattus norvegicus [2]
  Activity: Active

## CCCN(CCC)C1CCc2cc(O)ccc2C1 (racemic)
Canis familiaris [3]
  minimal effective dose: 0.036 mg/kg
Rattus norvegicus [4]
  minimal effective dose: 13 mg/kg

## CCCN(CCC)C1CCc2ccc(O)cc2C1 (racemic)
Canis familiaris [3]
  minimal effective dose: 0.013 mg/kg
Rattus norvegicus [4]
  minimal effective dose: 23 mg/kg

## CCCN(CCC)C1CCc2c(O)cccc2C1 (racemic) [5-OH-DPAT]
Canis familiaris [3]
  MED: 4 µg/kg
Rattus norvegicus [4]
  MED: 0.09 mg/kg

## CCCN(CCC)C1CCc2c(O)cccc2C1 (single isomer, unassigned; (+)) [5-OH-DPAT]
Canis familiaris [3]
  MED: >80 µg/kg
Rattus norvegicus [4]
  MED: >1.8 mg/kg

## CCCN(CCC)C1CCc2c(O)cccc2C1 (single isomer, unassigned; (-))
Canis familiaris [1]
  Activity: Active
Rattus norvegicus [2]
  Activity: Active

## CCCN(CCC)C1CCc2c(O)cccc2C1 (single isomer, unassigned; (-)) [5-OH-DPAT]
Canis familiaris [3]
  MED: 2 µg/kg
Rattus norvegicus [4]
  MED: 0.05 mg/kg
